Experimental data from different studies.
Sample: plasma

| SMILES | system | conditions | half-life |
| --- | --- | --- | --- |
| CCOc1cc2ncc(C#N)c(Nc3ccc(OCc4ccccn4)c(Cl)c3)c2cc1NC(=O)/C=C/[C@H]1CCCN1C | human | oral, 80 mg, single dose | 12.9 h |
| O=C(/C=C/c1cccc(S(=O)(=O)Nc2ccccc2)c1)NO | human | intravenous, 1900 mg/m², patients | 1.43 h |
| CC(C)(O)c1ccccc1-c1ccc2[nH]c(/C=C/c3ccc(C(F)(F)F)cc3)nc2c1 | male human | oral, 50 mg, single dose, fasted, healthy volunteers | 68.6 h |
| COc1cc(C(=O)NC2CCN(C)CC2)c(F)cc1Nc1ncc(C(F)(F)F)c(Oc2cccc3c2C(=O)N(C)C3)n1 | human | oral, 10 mg, multiple doses, once daily, patients | 25.8 h |
| c1cnc2ccc(Nc3nc(NC4CC4)c4nc[nH]c4n3)cc2c1 | human | oral, 100 mg/m², patients | 3.6 h |
| C#C[C@]1(COP(=O)(O)OP(=O)(O)OP(=O)(O)O)O[C@@H](n2cnc3c(N)nc(F)nc32)C[C@@H]1O | human | oral, 200 mg, single dose | 116 h |
| CCOc1ccc(Cc2cc([C@@H]3O[C@H](CO)[C@@H](O)[C@H](O)[C@H]3O)ccc2Cl)cc1 | human | oral, 10 mg, multiple doses, steady state, healthy volunteers | 10.4 h |
| COCCOc1cnc2ccn([C@H](C)c3nnc4c(F)cc(-c5cnn(C)c5)cn34)c(=O)c2c1 | human | oral, 50 mg, multiple doses, once daily, patients | 15.3 h |
| CO[C@@H]1[C@H](OC(=O)N2CC(CCN3CCOCC3)C2)CC[C@]2(CO2)[C@H]1[C@@]1(C)O[C@@H]1CC=C(C)C | human | subcutaneous, 4.8 mg, single dose, healthy volunteers | 0.91 h |
| Cc1nc(-c2cn3c(n2)-c2ccc(-c4cnn(C(C)(C)C(N)=O)c4)cc2OCC3)n(C(C)C)n1 | human | oral, 2 mg, patients | 28.1 h |
| COc1ccc([C@@H]2CN(C(=O)[C@@H](O)CO)C[C@@]2(C)[C@@H](C)O)cc1OC1CN(c2ccc(C)cn2)C1 | human | oral, 10 mg, single dose, healthy volunteers | 12.6 h |
| CC(C)[C@](O)(c1ccc2cc(OC(F)F)c(OC(F)F)cc2c1)c1c[nH]nn1 | female human | oral, 450 mg, single dose | 6.4 h |
| Cc1nc(C(=O)NCC(=O)O)c(O)c2ccc(Oc3ccccc3)cc12 | human | oral, 100 mg, single dose, healthy volunteers | 11.7 h |
| Cc1cc(Nc2ncc(Cl)c(Nc3ccccc3S(=O)(=O)C(C)C)n2)c2c(c1C1CCN(C)CC1)C[C@@H](C)O2 | human | oral, 160 mg, single dose, fasted, healthy volunteers | 34.6 h |
| C[C@@H](Nc1cc(F)cc(F)c1)c1cc(C(=O)N(C)C)cc2c(=O)cc(N3CCOCC3)oc12 | human | oral, 60 mg, patients | 5.2 h |
| NS(=O)(=O)NCCNc1nonc1C(=NO)Nc1ccc(F)c(Br)c1 | human | oral, 700 mg, multiple doses, twice daily, steady state, patients | 3 h |

| SMILES | system | conditions | half-life |
| --- | --- | --- | --- |
| CS(=O)(=O)CCC#N | human | oral, 100 mg, multiple doses, once daily | 16 h |
| Cn1cc(-c2ccc(S(=O)(=O)[C@@H]3C[C@@H](C(=O)NC4(C#N)CC4)N(C(=O)C4(C(F)(F)F)CC4)C3)c(C(F)(F)F)c2)cn1 | human | oral, 100 mg, single dose, fed, healthy volunteers | 8.8 h |
| CO[C@H]1/C=C\C=C(/C)C(=O)NC2=CC(=O)C(NCCN(C)C)=C(C[C@@H](C)C[C@H](OC)[C@H](O)[C@@H](C)/C=C(\C)[C@@H]1OC(N)=O)C2=O | human | intravenous, 27 mg/m², patients, infusion | 22.5 h |
| O=C(Nc1c(Cl)cncc1Cl)c1ccc(OC(F)F)c(OCC2CC2)c1 | human | oral, 0.5 mg, single dose | 19.9 h |
| CO[C@H]1CC[C@H](N2C(=O)CNc3ncc(-c4ccc(C(C)(C)O)nc4)nc32)CC1 | human | oral, 15 mg, patients | 3.35 h |
| C[C@@H](c1ccc2nccn2c1)n1nnc2ncc(-c3cnn(C)c3)nc21 | human | oral, 600 mg | 7.1 h |
| CCOc1cc([C@@H](CS(C)(=O)=O)N2C(=O)c3cccc(NC(C)=O)c3C2=O)ccc1OC | male human | oral, 20 mg, single dose, healthy volunteers | 7.6 h |
| CC(C)n1cc(C#N)c2cc(-n3cc(C(=O)O)cn3)ccc21 | human | oral, 50 mg, single dose, fasted, healthy volunteers | 7.1 h |
| CC(C)(C)N/[N+]([O-])=N/OC1CCN(c2ccc(C#N)cn2)CC1 | male human | oral, single dose, healthy volunteers | 46 to 78 h |
| CS(=O)(=O)n1cc2c(n1)CN([C@H]1CO[C@H](c3cc(F)ccc3F)[C@@H](N)C1)C2 | male human | oral, 10 mg, single dose, fasted | 49.9 h |
| CC(=O)Oc1ccccc1C(=O)O | human | oral, 650 mg, healthy volunteers | 0.53 h |
| CCNCCCNC/C=C\CNCCCNCC | human | intravenous, 100 mg, patients, infusion | 0.19 h |
| CC(C)(Sc1ccncc1-c1ccc(C#N)c2ccccc12)C(=O)O | male human | oral, 5 mg, single dose, fasted, healthy volunteers | 14.2 h |
| OC[C@H]1O[C@@H](c2ccc(Cl)c(Cc3ccc(O[C@H]4CCOC4)cc3)c2)[C@H](O)[C@@H](O)[C@@H]1O | male human | oral, 25 mg, multiple doses, once daily, steady state | 8.44 h |
| COc1ccc(-n2nc(C(N)=O)c3c2C(=O)N(c2ccc(N4CCCCC4=O)cc2)CC3)cc1 | human | oral, 10 mg, single dose, healthy volunteers | 12.7 h |
| Nc1cc(C(F)(F)F)c(-c2cc(N3CCOCC3)nc(N3CCOCC3)n2)cn1 | human | oral, 25 mg/day, patients | 36.8 h |
